Assay results: ChEMBL document CHEMBL1799941 (J Med Chem, 2011)
Active and inactive are the calls of the source.

Experiments:
[1] = biological target: T1, Cholesteryl ester transfer protein (Homo sapiens) (UniProt P11597); experiment: Inhibition of human recombinant CETP-mediated cholesteryl ester transfer activity at 100 uM after 1 hr by fluorescent cholesteryl esters transfer assay relative to control
T1 sequence (whole entry): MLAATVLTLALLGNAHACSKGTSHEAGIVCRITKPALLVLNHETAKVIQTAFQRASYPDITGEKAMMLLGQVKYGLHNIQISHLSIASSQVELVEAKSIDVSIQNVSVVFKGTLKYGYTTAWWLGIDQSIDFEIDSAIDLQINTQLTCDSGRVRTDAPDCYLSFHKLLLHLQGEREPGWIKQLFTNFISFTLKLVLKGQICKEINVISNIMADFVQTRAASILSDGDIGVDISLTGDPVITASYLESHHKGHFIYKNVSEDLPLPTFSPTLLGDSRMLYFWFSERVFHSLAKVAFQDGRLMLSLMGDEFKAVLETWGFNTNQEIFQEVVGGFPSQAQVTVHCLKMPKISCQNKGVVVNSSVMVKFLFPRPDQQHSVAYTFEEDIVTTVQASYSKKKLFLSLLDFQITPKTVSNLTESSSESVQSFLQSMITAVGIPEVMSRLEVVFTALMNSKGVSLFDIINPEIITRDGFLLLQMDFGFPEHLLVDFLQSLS

[2] = biological target: T2, Cholesteryl ester transfer protein (Homo sapiens, UniProt P11597); experiment: Inhibition of human recombinant CETP-mediated cholesteryl ester transfer activity after 1 hr by fluorescent cholesteryl esters transfer assay
T2 sequence (P11597 whole entry): T1 sequence (whole entry)

Mus musculus [3] = experiment: Increase in HDL-cholesterol level in C57BL/6 mouse expressing cynomolgus monkey CETP gene assessed as change in HDL-C level at 10 mg/kg, po BID measured 24 hrs after first dose; assay type: functional
Mus musculus [4] = experiment: Increase in HDL-cholesterol level in C57BL/6 mouse expressing cynomolgus monkey CETP gene assessed as change in HDL-C level administered orally twice daily and measured 24 hrs after first dose; assay type: functional, organism-based
In short: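 Pre-dose retro-orbital bleed. Dosed 10 mg/kg PO BID at 0 and 7 h in DMSO/cremophor/saline (4:4:92). Terminal cardiac-puncture bleed at 24 h. HDL-C by enzymatic kit; change from baseline, mean of 5 mice. A change of 5 mg/dL or less was generally considered not significant.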

[5] = Blood clearance in C57BL/6 mouse at 0.6 mg/kg, iv and 2 mg/kg, po; assay type: ADME, organism-based; conditions: whole blood
In short: (§1)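 Male C57BL/6 mice. IV dosing at 0.6 mg/kg, formulated in DMSO:PEG400:water (10:55:35, v/v/v). Oral dosing at 2 mg/kg, formulated in DMSO:cremophor:saline (2:4:94, v/v/v). Reported parameters were blood clearance, volume of distribution, terminal half-life, IV- and PO-normalized AUC, Cmax and Tmax in plasma after oral dosing, and oral bioavailability.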

[6] = Cmax in C57BL/6 mouse at 2 mg/kg, po; assay type: ADME, organism-based; parameters: dose 2 mg/kg, route oral; conditions: in vivo; in short: as §1
Mus musculus [7] = experiment: Dose-normalized AUC in C57BL/6 mouse at 0.6 mg/kg, iv; assay type: ADME, organism-based; parameters: dose 0.6 mg/kg, route intravenous; conditions: in vivo; in short: as §1
Mus musculus [8] = experiment: Increase in HDL-cholesterol level in C57BL/6 mouse expressing cynomolgus monkey CETP gene assessed as change in HDL-C level at 1 mg/kg, po BID measured 24 hrs after first dose; assay type: functional
In short: (§2)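 Baseline retro-orbital bleed. Oral BID dosing in DMSO/cremophor/saline (4:4:92). Euthanized 24 h after the first dose with cardiac-puncture bleed. HDL-C by enzymatic kit on pre- and post-dose samples. Change from baseline reported as mean ± SEM, 9 mice per dose.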

Mus musculus [9] = experiment: Increase in HDL-cholesterol level in C57BL/6 mouse expressing cynomolgus monkey CETP gene assessed as change in HDL-C level at 3 mg/kg, po BID measured 24 hrs after first dose; assay type: functional; in short: as §2
[10] = Tmax in C57BL/6 mouse at 2 mg/kg, po; assay type: ADME, organism-based; parameters: dose 2 mg/kg, route oral; conditions: in vivo; in short: as §1
[11] = Volume of distribution in C57BL/6 mouse at 0.6 mg/kg, iv and 2 mg/kg, po; assay type: ADME, organism-based; conditions: in vivo; in short: as §1
Mus musculus [12] = experiment: Terminal half life in C57BL/6 mouse at 0.6 mg/kg, iv and 2 mg/kg, po; assay type: ADME, organism-based; conditions: in vivo; in short: as §1
Mus musculus [13] = experiment: Increase in HDL-cholesterol level in C57BL/6 mouse expressing cynomolgus monkey CETP gene assessed as change in HDL-C level at 0.3 mg/kg, po BID measured 24 hrs after first dose; assay type: functional; in short: as §2
[14] = Oral bioavailability in C57BL/6 mouse at 2 mg/kg; assay type: ADME, organism-based; conditions: in vivo; in short: as §1
Mus musculus [15] = experiment: Dose-normalized AUC in C57BL/6 mouse at 2 mg/kg, po; assay type: ADME, organism-based; parameters: dose 2 mg/kg, route oral; conditions: in vivo; in short: as §1

Row | Compound | inhibition [1] [%] | IC50 [2] [nM] | Activity (Mus musculus [3]) | further results
1 | COc1ccc(C(C)C)cc1-c1ccc(C(F)(F)F)cc1CN1C(=O)O[C@H](c2cc(C(F)(F)F)cc(C(F)(F)F)c2)[C@H]1C | 90 |  |  | 
2 | COc1ccc(C(C)C)cc1-c1ccc(C(F)(F)F)cc1CN1C(=O)O[C@@H](c2cc(C(F)(F)F)cc(C(F)(F)F)c2)[C@@H]1C | 20 |  |  | 
3 | CC[C@H]1[C@@H](c2cc(C(F)(F)F)cc(C(F)(F)F)c2)OC(=O)N1Cc1cc(C(F)(F)F)ccc1-c1cc(C(C)C)ccc1OC (racemic) | 87 | 268 |  | 
4 | COc1ccc(C(C)C)cc1-c1ccc(C(F)(F)F)cc1CN1C(=O)O[C@H](c2ccccc2)[C@@H]1C | 94 | 39.3 | 6.3 mg/dL | 
5 | COC(=O)N(Cc1cc(C(F)(F)F)cc(C(F)(F)F)c1)Cc1cc(C(F)(F)F)ccc1-c1cc(C(C)C)ccc1OC | 87 | 126 | 15 mg/dL | 
6 | COc1ccc(C(C)C)cc1-c1ccc(C(F)(F)F)cc1CN1C(=O)O[C@@H](c2ccccc2)[C@H]1C | 90 | 5670 |  | 
7 | COc1cc(F)c(C(C)C)cc1-c1ccc(C(F)(F)F)cc1CN1C(=O)O[C@H](c2cc(C(F)(F)F)cc(C(F)(F)F)c2)[C@@H]1C [ANACETRAPIB] |  |  |  | Activity (Mus musculus [4]): Dose-dependent effect; clearance [5]: 11 mL/min/kg; Cmax [6]: 280 nM; AUC/dose (Mus musculus [7]): 2.4 µM·kg·h/mg; Activity (Mus musculus [8]): 16.4 mg/dL; Activity (Mus musculus [9]): 21.7 mg/dL; Tmax [10]: 1 h; Vd [11]: 2 L/kg; beta t1/2 (Mus musculus [12]): 3.6 h; Activity (Mus musculus [13]): 14 mg/dL; bioavailability [14]: 15%; AUC/dose (Mus musculus [15]): 0.356 µM·kg·h/mg
8 | COc1ccc(C(C)C)cc1-c1ccc(C(F)(F)F)cc1CN1C(=O)O[C@@H](c2cc(C(F)(F)F)cc(C(F)(F)F)c2)[C@H]1C | 8 |  |  | 
9 | COC(=O)N(Cc1cc(C(F)(F)F)cc(C(F)(F)F)c1)Cc1cc(C(F)(F)F)ccc1-c1cc(C(C)C)c(F)cc1OC | 88 |  | 15 mg/dL | 
10 | CC[C@@H]1[C@@H](c2cc(C(F)(F)F)cc(C(F)(F)F)c2)OC(=O)N1Cc1cc(C(F)(F)F)ccc1-c1cc(C(C)C)ccc1OC (racemic) | 49 |  |  | 

Second part, led by results:

Row | inhibition [1] [%] | IC50 [2] [nM] | Compound | Activity (Mus musculus [3]) | further results
11 | 46 |  | COc1cc(F)c(C(C)C)cc1-c1ccc(C(F)(F)F)cc1CN1C(=O)O[C@](C)(c2cc(C(F)(F)F)cc(C(F)(F)F)c2)[C@@H]1C |  | 
12 | 21 |  | COc1cc(F)c(C(C)C)cc1-c1ccc(C(F)(F)F)cc1CN1C(=O)O[C@@H](c2cc(C(F)(F)F)cc(C(F)(F)F)c2)C1(C)C |  | 
13 | 93 | 93 | COc1ccc(C(C)C)cc1-c1ccc(C(F)(F)F)cc1CN1C[C@@H](c2cc(C(F)(F)F)cc(C(F)(F)F)c2)OC1=O | inactive | 
14 | 94 |  | COc1cc(F)c(C(C)C)cc1-c1ccc(C(F)(F)F)cc1CN1C(=O)O[C@H](c2cc(C(F)(F)F)cc(C(F)(F)F)c2)C1(C)C | 17 mg/dL | 
15 | 97 | 25.6 | COc1cc(F)c(C(C)C)cc1-c1ccc(C(F)(F)F)cc1CN1C[C@@H](c2cc(C(F)(F)F)cc(C(F)(F)F)c2)OC1=O | 6.3 mg/dL | 
